Experimental data taken from ChEMBL document CHEMBL4321805, “A Conformational Restriction Strategy for the Identification of a Highly Selective Pyrimido-pyrrolo-oxazine mTOR Inhibitor” (J Med Chem, 2019).
pIC50, pKi: −log10 of the molar value.

How the values were obtained:
mTORC2 = mTORC2 (Homo sapiens, UniProt P42345); assay: Inhibition of mTORC2 in human A2058 cells assessed as reduction in PKB phosphorylation at S473 residues incubated for 1 hr by Western blot analysis; assay type: cell-based
In short: (§1)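 In-cell Western assay. A2058 cells (2 × 10^4/well) grown 24 h at 37 °C, 5% CO2, then exposed 1 h to inhibitor or DMSO. Cells fixed in 4% PFA, blocked, and stained for the phospho-protein with α-tubulin as internal standard; infrared fluorescence read-out. Signals normalized to tubulin and to DMSO controls to derive IC50.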

mTORC1 = mTORC1 (Homo sapiens, UniProt P42345); assay: Inhibition of mTORC1 in human A2058 cells assessed as reduction in ribosomal protein S6 phosphorylation at Ser235/236 residues incubated for 1 hr by Western blot analysis; assay type: cell-based; in short: as §1
[1] = biological target: PI3-kinase p110-alpha/p85-alpha (Homo sapiens, UniProt P42336); assay: Inhibition of alexa fluor 647-labeled kinase tracer 314 binding to recombinant human full-length N-terminal His6-tagged p110alpha/p85alpha expressed in baculovirus expression system by TR-FRET assay
Chain of PI3-kinase p110-alpha/p85-alpha (P27986 whole entry, the tested form may be a part): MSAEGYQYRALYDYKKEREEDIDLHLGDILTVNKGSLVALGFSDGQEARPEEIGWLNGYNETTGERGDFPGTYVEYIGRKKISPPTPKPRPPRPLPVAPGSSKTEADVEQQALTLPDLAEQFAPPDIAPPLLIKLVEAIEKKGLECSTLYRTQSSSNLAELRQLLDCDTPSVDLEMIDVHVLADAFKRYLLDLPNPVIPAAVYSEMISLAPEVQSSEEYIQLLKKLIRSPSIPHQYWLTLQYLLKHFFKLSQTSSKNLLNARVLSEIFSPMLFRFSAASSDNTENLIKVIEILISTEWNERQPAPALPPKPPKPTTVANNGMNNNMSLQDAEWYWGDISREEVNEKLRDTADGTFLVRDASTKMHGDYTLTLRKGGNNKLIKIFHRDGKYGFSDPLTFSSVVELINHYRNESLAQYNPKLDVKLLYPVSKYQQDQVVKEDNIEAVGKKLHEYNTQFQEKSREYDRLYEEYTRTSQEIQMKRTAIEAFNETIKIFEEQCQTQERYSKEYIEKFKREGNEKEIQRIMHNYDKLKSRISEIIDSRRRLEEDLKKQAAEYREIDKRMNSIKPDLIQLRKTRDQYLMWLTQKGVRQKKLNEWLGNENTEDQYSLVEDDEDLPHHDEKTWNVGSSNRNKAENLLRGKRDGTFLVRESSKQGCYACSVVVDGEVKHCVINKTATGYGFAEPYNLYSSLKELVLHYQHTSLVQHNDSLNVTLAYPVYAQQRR
Chain of PI3-kinase p110-alpha/p85-alpha (P42336 whole entry, the tested form may be a part): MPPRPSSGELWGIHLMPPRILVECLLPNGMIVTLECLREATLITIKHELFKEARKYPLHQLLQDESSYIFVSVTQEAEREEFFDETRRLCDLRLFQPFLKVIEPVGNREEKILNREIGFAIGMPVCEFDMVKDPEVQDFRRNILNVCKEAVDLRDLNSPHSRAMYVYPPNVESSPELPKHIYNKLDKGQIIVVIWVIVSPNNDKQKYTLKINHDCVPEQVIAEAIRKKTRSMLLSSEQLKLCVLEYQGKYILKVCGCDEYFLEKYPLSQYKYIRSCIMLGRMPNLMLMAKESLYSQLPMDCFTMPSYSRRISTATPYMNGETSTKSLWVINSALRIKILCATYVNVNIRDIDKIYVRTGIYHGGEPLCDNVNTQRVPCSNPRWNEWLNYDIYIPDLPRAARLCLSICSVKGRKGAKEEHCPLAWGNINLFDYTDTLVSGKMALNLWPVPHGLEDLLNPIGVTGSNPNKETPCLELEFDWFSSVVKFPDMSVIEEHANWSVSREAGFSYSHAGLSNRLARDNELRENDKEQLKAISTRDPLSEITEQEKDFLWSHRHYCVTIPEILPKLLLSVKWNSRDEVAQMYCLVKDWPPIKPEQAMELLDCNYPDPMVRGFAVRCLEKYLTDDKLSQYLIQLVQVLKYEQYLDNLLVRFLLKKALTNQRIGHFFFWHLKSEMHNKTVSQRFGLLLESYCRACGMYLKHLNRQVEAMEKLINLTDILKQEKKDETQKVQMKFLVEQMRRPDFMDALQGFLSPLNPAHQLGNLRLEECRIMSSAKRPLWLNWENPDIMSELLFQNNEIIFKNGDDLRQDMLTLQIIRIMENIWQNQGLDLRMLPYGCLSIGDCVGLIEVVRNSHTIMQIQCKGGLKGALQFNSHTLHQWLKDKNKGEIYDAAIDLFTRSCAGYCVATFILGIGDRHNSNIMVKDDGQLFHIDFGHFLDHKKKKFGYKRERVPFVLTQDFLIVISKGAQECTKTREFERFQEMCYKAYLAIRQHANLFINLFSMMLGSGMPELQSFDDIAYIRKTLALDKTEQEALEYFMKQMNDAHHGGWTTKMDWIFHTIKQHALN

[2] = biological target: Serine/threonine-protein kinase mTOR (Homo sapiens, UniProt P42345); assay: Inhibition of alexa fluor 647-labeled kinase tracer 314 binding to recombinant human N-terminal GST-fused mTOR (1360 to 2549 residues) expressed in baculovirus expression system by TR-FRET assay
In short: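 LanthaScreen TR-FRET tracer displacement. GST-fused truncated mTOR (aa 1360–2549) detected with Eu-anti-GST antibody (2 nM). […] Buffer: 50 mM HEPES, 5 mM MgCl2, 1 mM EGTA, 0.01% Pluronic F-127. Ki derived from displacement.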

Homo sapiens [3] = species on record: Homo sapiens; assay: Selectivity ratio of Ki for inhibition of alexa fluor 647-labeled kinase tracer 314 binding to recombinant human full-length N-terminal His6-tagged p110alpha/p85alpha expressed in baculovirus expression system to Ki for inhibition of alexa fluor 647-labeled kinase tracer 314 binding to recombinant human N-terminal GST-fused mTOR (1360 to 2549 residues) expressed in baculovirus expression system
In short: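 Ratio of Ki values from the TR-FRET tracer 314 displacement assays. p110α: His6-tagged enzyme, biotin anti-His antibody and Eu-streptavidin (2 nM each), tracer at 20 nM, buffer 50 mM HEPES pH 7.5, 10 mM MgCl2, 1 mM EGTA, 0.01% Brij-35. mTOR: GST-mTOR 1360–2549, Eu-anti-GST, tracer 10 nM, HEPES/5 mM MgCl2/EGTA/Pluronic buffer.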

Cytochrome P450 1A1 = biological target: T1, Cytochrome P450 1A1 (Homo sapiens, UniProt P04798); assay: Drug level treated with 5-((R)-4-((R)-3-Methylmorpholino)-5a,6,8,9-tetrahydro-5H-pyrimido[5',4':4,5]pyrrolo[2,1-c][1,4]oxazin-2-yl)pyrimidin-2-amine assessed as recombinant human CYP1A1-mediated compound formation incubated for 60 mins by LC/MS analysis; assay type: ADME; conditions: recombinant enzyme, 1 h
T1 sequence (P04798 whole entry): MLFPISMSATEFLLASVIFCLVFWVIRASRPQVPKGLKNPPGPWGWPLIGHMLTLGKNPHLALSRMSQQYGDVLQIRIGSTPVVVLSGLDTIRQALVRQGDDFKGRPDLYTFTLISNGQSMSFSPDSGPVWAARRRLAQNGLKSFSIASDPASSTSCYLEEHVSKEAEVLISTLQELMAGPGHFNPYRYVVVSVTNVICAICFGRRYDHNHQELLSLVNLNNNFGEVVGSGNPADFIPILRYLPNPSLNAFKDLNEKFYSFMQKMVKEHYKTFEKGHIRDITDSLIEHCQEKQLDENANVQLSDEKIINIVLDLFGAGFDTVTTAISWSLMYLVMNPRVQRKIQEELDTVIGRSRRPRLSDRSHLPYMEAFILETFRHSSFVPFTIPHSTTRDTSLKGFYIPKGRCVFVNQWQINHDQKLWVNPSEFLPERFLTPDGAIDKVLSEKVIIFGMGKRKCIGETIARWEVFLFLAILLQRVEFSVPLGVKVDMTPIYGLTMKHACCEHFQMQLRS
In short: (§2)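 Human recombinant CYP1A1 or CYP1A2 Supersomes (25 pmol/mL) incubated with compound at 1 μM (0.25% DMSO) plus NADP+-regenerating cofactors at 37 °C for 60 min. Reaction stopped with ACN containing internal standard. Parent and metabolites expressed as percentage of total peak areas.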

Cytochrome P450 1A2 = biological target: T2, Cytochrome P450 1A2 (Homo sapiens, UniProt P05177); assay: Drug level treated with 5-((R)-4-((R)-3-Methylmorpholino)-5a,6,8,9-tetrahydro-5H-pyrimido[5',4':4,5]pyrrolo[2,1-c][1,4]oxazin-2-yl)pyrimidin-2-amine assessed as recombinant human CYP1A2-mediated compound formation incubated for 60 mins by LC/MS analysis; assay type: ADME; conditions: recombinant enzyme, 1 h; in short: as §2
T2 sequence (P05177 whole entry): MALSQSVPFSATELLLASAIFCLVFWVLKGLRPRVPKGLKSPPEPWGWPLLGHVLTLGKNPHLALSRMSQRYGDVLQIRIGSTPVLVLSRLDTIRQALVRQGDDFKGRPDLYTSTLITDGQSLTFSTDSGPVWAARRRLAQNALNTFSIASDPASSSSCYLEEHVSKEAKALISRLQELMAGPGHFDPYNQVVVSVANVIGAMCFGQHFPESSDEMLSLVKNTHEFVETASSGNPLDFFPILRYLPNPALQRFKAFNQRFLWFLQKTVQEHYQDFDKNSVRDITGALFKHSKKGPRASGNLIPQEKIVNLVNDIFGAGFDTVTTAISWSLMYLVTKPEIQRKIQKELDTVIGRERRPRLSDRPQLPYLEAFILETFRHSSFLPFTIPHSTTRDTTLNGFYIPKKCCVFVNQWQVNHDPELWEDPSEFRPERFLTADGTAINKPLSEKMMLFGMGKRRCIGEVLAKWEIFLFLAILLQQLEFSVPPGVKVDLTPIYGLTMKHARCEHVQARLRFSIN

Homo sapiens [4] = species on record: Homo sapiens; assay: Selectivity ratio of Kd for binding affinity to human wild-type partial length PI3Kalpha (R108 to N1068 residues) expressed in mammalian expression system to Kd for binding affinity to wild-type human partial length mTOR (L1382 to W2549 residues) expressed in mammalian expression system
In short: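 Ratio of Kd values from the DNA-tagged kinase competition binding assay (qPCR read-out, 11-point 3-fold dilution from 30 μM, Hill fit with slope −1, duplicates): PI3Kα Kd divided by mTOR Kd.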

pIC50 (mTORC2) | pIC50 (mTORC1) | pKi [1] | pKi [2] | Ratio Ki (Homo sapiens [3]) | Drug metabolism (Cytochrome P450 1A1) | Drug metabolism (Cytochrome P450 1A2) | SMILES | Selectivity ratio (Homo sapiens [4])
6.71 | 6.83 | 6.41 | 8.04 | 43 |  |  | C[C@H]1COCCN1c1nc(-c2ccc(N)nc2)nc2c1C[C@@H]1COCCN21 | 
6.39 | 6.87 | 6.42 | 7.62 | 16 |  |  | CC1(C)COCCN1c1nc(-c2ccc(N)nc2)nc2c1C[C@@H]1COCCN21 | 
6.93 to 6.94 | 7.02 | 6.36 | 7.62 | 18 to 18.3 |  |  | Nc1ccc(-c2nc(N3CCOCC3)c3c(n2)N2CCOC[C@H]2C3)cn1 | 
6.71 | 6.79 | 7.12 | 7.16 | 1.1 |  |  | Nc1ccc(-c2nc(N3CCOCC3)c3c(n2)N2CCOC[C@@H]2C3)cn1 | 
6.38 | 6.36 | 7.01 | 6.98 | 0.9 |  |  | C[C@H]1COCCN1c1nc(-c2ccc(N)nc2)nc2c1C[C@H]1COCCN21 | 
5.81 | 6.08 | 5.56 | 7.07 | 33 |  |  | Cc1cc(N)ncc1-c1nc2c(c(N3CCOC[C@H]3C)n1)C[C@@H]1COCCN21 | 
6.44 | 6.64 | 6.03 | 7.51 | 30 |  |  | C[C@@H]1COCCN1c1nc(-c2ccc(N)nc2)nc2c1C[C@H]1COCCN21 | 
6.31 | 6.54 | 5.02 | 7.25 | 172 |  |  | Cc1cc(-c2nc3c(c(N4CCOC[C@H]4C)n2)C[C@@H]2COCCN32)cnc1N | 

Continued, molecule first:

SMILES | pIC50 (mTORC2) | pIC50 (mTORC1) | pKi [1] | pKi [2] | Ratio Ki (Homo sapiens [3]) | Drug metabolism (Cytochrome P450 1A1) | Drug metabolism (Cytochrome P450 1A2) | Selectivity ratio (Homo sapiens [4])
Nc1cc(C(F)(F)F)c(-c2nc(N3CCOCC3)c3c(n2)N2CCCC[C@@H]2C3)cn1 | 6.49 | 5.91 | 7.32 |  |  |  |  | 
Nc1ccc(-c2nc(N3CCOCC3)nc3c2C[C@H]2COCCN32)cn1 | 5.73 | 5.75 | 6.06 | 6.09 | 1.1 |  |  | 
CC1(C)COCCN1c1nc(-c2ccc(N)nc2)nc2c1C[C@H]1COCCN21 | 5.88 | 6.00 | 5.14 | 6.92 | 59 |  |  | 
CC(C=O)N(CCO)c1nc(-c2cnc(N)nc2)nc2c1C[C@@H]1COCCN21 (stereo not given in full) |  |  |  |  |  | Metabolite_Detected | Metabolite_Detected | 
COC(OC)c1cc(N)ncc1-c1nc2c(c(N3CCOC[C@H]3C)n1)C[C@@H]1COCCN21 | 5.19 | 5.62 | 5.95 | 6.52 | 3.7 |  |  | 
Nc1ccc(-c2nc(N3C4CCC3COC4)c3c(n2)N2CCOC[C@@H]2C3)cn1 | 6.41 | 6.45 | 5.49 | 7.22 | 54 |  |  | 
Nc1cc(C(F)(F)F)c(-c2nc(N3CCOCC3)c3c(n2)N2CCCC[C@H]2C3)cn1 | 6.39 | 6.03 | 7.66 |  |  |  |  | 
Nc1cc(C(F)(F)F)c(-c2nc(N3CCCCC3)c3c(n2)N2CCOC[C@@H]2C3)cn1 | 4.66 | 4.36 | 5.55 |  |  |  |  | 
Nc1ccc(-c2nc(N3CC4CCC(C3)O4)c3c(n2)N2CCOC[C@@H]2C3)cn1 | 6.39 | 6.61 | 5.91 | 7.02 | 13 |  |  | 
Nc1cc(C(F)(F)F)c(-c2nc(N3CCCCC3)c3c(n2)N2CCOC[C@H]2C3)cn1 | 5.68 | 5.58 | 6.86 |  |  |  |  | 
Nc1cc(C(F)(F)F)c(-c2nc(N3CCOCC3)c3c(n2)N2CCOC[C@@H]2C3)cn1 | 6.45 | 6.12 | 7.68 |  |  |  |  | 
COC(OC)c1nc(N)ncc1-c1nc2c(c(N3CCOC[C@H]3C)n1)C[C@@H]1COCCN21 | 6.27 | 6.42 | 7.18 | 7.47 | 2 |  |  | 
Nc1ccc(-c2nc(N3CCOCC3)nc3c2C[C@@H]2COCCN32)cn1 | 5.81 | 5.73 | 6.27 | 5.89 | 0.4 |  |  | 
Nc1ccc(-c2nc(N3CC4CCC(C3)O4)c3c(n2)N2CCOC[C@H]2C3)cn1 | 6.68 | 6.80 | 5.85 | 7.57 | 53 |  |  | 
COc1cc(N)ncc1-c1nc2c(c(N3CCOC[C@H]3C)n1)C[C@@H]1COCCN21 | 5.43 | 5.60 | 4.80 | 6.68 | 77 |  |  | 
Nc1cc(C(F)F)c(-c2nc(N3C4CCC3COC4)nc(N3C4CCC3COC4)n2)cn1 | 6.72 | 7.07 |  |  | 389 |  |  | > 3700
CC(C=O)N(CCO)c1nc(-c2cnc(N)nc2)nc2c1C[C@@H]1COC=CN21 (stereo not given in full) |  |  |  |  |  | Metabolite_Detected |  | 
Nc1ccc(-c2nc(N3C4CCC3COC4)c3c(n2)N2CCOC[C@H]2C3)cn1 | 6.82 | 6.88 | 5.96 | 7.51 | 36 |  |  | 
Nc1cc(C(F)(F)F)c(-c2nc(N3CCOCC3)c3c(n2)N2CCOC[C@H]2C3)cn1 | 6.45 | 6.28 | 7.25 |  |  |  |  | 
